EP2 mod – EP2 receptor modulators, cAMP readout, primary screen, cell-based, HTRF cAMP, PGE2 stimulation | Prostaglandin E2 receptor EP2 subtype (Homo sapiens), P43116 | EP2-expressing cells, cAMP HTRF FRET, PGE2 co-stimulation | induction, % at 25 µM | 0.83% of 260,000 active;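 active means compounds whose cAMP rise, as percent of the full-agonist control response, exceeds 60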;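 further: rat C6 glioma line stably carrying human EP2 under a CMV promoter; the protocol text gives 20 µM as final concentration; 100% = response of wells given 1 µM PGE2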
Target sequence (P43116 whole entry, looked up): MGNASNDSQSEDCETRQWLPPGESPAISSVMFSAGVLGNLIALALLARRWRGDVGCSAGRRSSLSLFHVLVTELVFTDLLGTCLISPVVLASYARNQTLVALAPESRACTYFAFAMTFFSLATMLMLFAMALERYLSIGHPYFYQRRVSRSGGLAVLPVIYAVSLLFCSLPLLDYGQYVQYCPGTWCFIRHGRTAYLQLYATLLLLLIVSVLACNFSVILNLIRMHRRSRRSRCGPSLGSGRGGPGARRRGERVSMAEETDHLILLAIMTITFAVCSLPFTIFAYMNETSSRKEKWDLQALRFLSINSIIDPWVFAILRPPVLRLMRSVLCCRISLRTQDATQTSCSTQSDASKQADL
OX1R antag-1 – antagonists of human orexin 1 receptor (OX1R); inhibition, % at 6.6 µM; 1.8% of 330,000 active; OX1R-expressing cells, FRET antagonist read-out; in the data active means inhibition mostly above about 38%, no sharp cut-off; inactive means mostly below about 40%;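 further: 0% = agonist challenge alone and 100% = reference antagonist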
CHO parental Ca – ATP-evoked calcium signal inhibitors, parental CHO, primary screen, counter-screen for OX1R antagonist project, cell-based, fluorescence, Fluo-8 calcium dye. inhibition, % at 5.6 µM. 0.63% of 330,000 active. AID 463079, 2010. parental CHO-K1, ATP-induced calcium, Fluo-8 fluorescence;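 active means inhibition above that plate's mean sample inhibition plus 3 SD, cut at about 26% in these data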;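 further: 0% = ATP-challenged DMSO wells and 100% = DMSO wells without ATP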
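material = parental CHO cells | also added = ATP as calcium-mobilizing challenge | dosing = single point at 5.6 µM | detection = intracellular calcium via Fluo-8 no-wash fluorescent dye | read-out = % inhibition | benchmarks = low control ATP plus DMSO, high control DMSO only | repeats = one well per compound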
OX1R antag-2 – OX1R (HCRTR1) antagonists, primary screen, fluorescence, CHO/OX1R cells, Fluo-8 calcium, orexin A; Orexin/Hypocretin receptor type 1 (Homo sapiens), O43613; Fluo-8 calcium fluorescence; inhibition, % at 5 µM; 0.43% of 330,000 active; AID 434989, 2010;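 active means inhibition above its plate's threshold, mean inhibition of all tested compounds on the plate plus 3 SD, cut at about 37% in these data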;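 further: 0% = orexin A challenge wells and 100% = SB-334867-A antagonist wells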
PGE2 EP2 inh – human EP2 receptor antagonists, primary screen, TR-FRET cAMP, C6 glioma cells; Prostaglandin E2 receptor EP2 subtype (Homo sapiens), P43116; C6 glioma cells expressing human EP2; cells stimulated with saturating PGE2; inhibition, % at 25 µM; 0.52% of 260,000 active; AID 1422, 2008;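 active means percent inhibition above 40 after rounding to a whole number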;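 further: rat C6 glioma host cells with rolipram phosphodiesterase inhibitor present; the protocol text gives 20 µM as final concentration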
GPR7 antagonist – GPR7 receptor antagonists, primary screen, cell-based, fluorescence, single concentration. 1.1% of 290,000 active. Neuropeptides B/W receptor type 1 (Homo sapiens), P48145. AID 1861, 2009. inhibition, % at 4.4 µM. GPR7-expressing cells, fluorescence antagonist assay; in the data active means inhibition above about 16%, passing the limit was not always enough;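 further: cells stimulated with the agonist NPW; 0% = agonist with vehicle and 100% = vehicle without agonist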
Target sequence (P48145 whole entry, looked up): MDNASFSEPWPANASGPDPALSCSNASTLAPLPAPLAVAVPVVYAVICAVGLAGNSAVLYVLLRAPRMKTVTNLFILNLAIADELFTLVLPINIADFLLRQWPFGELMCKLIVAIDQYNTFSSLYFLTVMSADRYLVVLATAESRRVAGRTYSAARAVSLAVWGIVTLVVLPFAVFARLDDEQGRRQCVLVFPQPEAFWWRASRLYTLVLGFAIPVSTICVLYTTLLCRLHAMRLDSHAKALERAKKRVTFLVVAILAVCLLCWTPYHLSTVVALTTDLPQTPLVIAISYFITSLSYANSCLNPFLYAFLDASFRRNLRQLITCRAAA
Starred values were filed as active, the others as inactive; ! = not active in a repeat. Only some compounds are listed: those with a hit (about 3.7% of all), similar ones and a draw of the others.

Results for CCCCNc1nc(-c2ccccc2)cc(C(F)(F)F)c1C(N)=O ?
EP2 mod: 64*; OX1R antag-1: 7; CHO parental Ca: -25; OX1R antag-2: -1; PGE2 EP2 inh: 12; GPR7 antagonist: -9

Results for Cc1cc(CNC(=O)[C@H](C)[C@@H]2C[C@@]2(C)[C@@H](NC(=O)OCc2ccccc2)c2ccccc2)nn1C ?
EP2 mod: 9; OX1R antag-1: 33; CHO parental Ca: -27; OX1R antag-2: 3; PGE2 EP2 inh: 10; GPR7 antagonist: 2

What do the screens show for `Cc1cccc(Nc2nc(N)c([N+](=O)[O-])c(N3CC(C)OC(C)C3)n2)c1` (stereo unspecified)?
OX1R antag-1: 14; CHO parental Ca: -33; OX1R antag-2: -44; GPR7 antagonist: -40

What do the screens show for `O=C(Nc1ccc(Br)c2ccccc12)c1ccc2ccccc2c1O`?
EP2 mod: 41; OX1R antag-1: 41*; CHO parental Ca: 26; OX1R antag-2: -17; PGE2 EP2 inh: 19; GPR7 antagonist: 12

How did COc1ccc(/C=C/C(=O)c2ccc(OC)cc2OC)c(OC)c1 do in these assays?
EP2 mod: -6; OX1R antag-1: 51*; CHO parental Ca: 3; OX1R antag-2: -16; PGE2 EP2 inh: 21; GPR7 antagonist: -7

Results for C/C(Cl)=C\Cn1c(NCCc2ccccc2)nc2c1c(=O)n(C)c(=O)n2C ?
EP2 mod: 15; OX1R antag-1: 7; CHO parental Ca: 0; OX1R antag-2: -23; PGE2 EP2 inh: 4; GPR7 antagonist: -1

How did CCNc1ccc(C(=O)OCC(=O)NCCN2C(=O)CSC2=O)cc1[N+](=O)[O-] do in these assays?
EP2 mod: 31; OX1R antag-1: 68*; CHO parental Ca: -8; OX1R antag-2: 5; PGE2 EP2 inh: 7; GPR7 antagonist: -10

What do the screens show for `CC(C)CC(NC(=O)C1CCCCC1)C(=O)NC(C)c1ccccc1` (stereo unspecified)?
OX1R antag-1: -12; CHO parental Ca: -22; OX1R antag-2: -27; GPR7 antagonist: 10

Results for CC12CCC(c3c(C(=O)O)nn(-c4ccccc4)c31)C2(C)C (stereo unspecified) ?
EP2 mod: 19; OX1R antag-1: 41*; CHO parental Ca: -4; OX1R antag-2: 17; PGE2 EP2 inh: 6; GPR7 antagonist: -5

What do the screens show for `Cc1nn(Cc2ccccc2)c(Cl)c1C(=O)NCc1ccc(C)n1C`?
EP2 mod: -3; OX1R antag-1: 8; CHO parental Ca: -12; OX1R antag-2: -17; PGE2 EP2 inh: 7; GPR7 antagonist: -9

Results for Nn1c(SCC(=O)Nc2ccc3c(c2)OCCO3)nnc1C(F)(F)F ?
EP2 mod: 15; OX1R antag-1: 15; CHO parental Ca: -11; OX1R antag-2: -13; PGE2 EP2 inh: 19; GPR7 antagonist: 14*

Results for NC(=O)c1c(C(F)(F)F)cc(-c2ccccc2)nc1NCCO ?
EP2 mod: -13; OX1R antag-1: 25; CHO parental Ca: -10; OX1R antag-2: 5; PGE2 EP2 inh: 20; GPR7 antagonist: -7

Results for CCOc1ccc(/C=c2\sc3nc(-c4ccco4)nn3c2=O)cc1OCC ?
EP2 mod: 75*; OX1R antag-1: 6; CHO parental Ca: -13; OX1R antag-2: -19; PGE2 EP2 inh: 8; GPR7 antagonist: -2

What do the screens show for `Cn1cccc1/C=C1\SC(=Nc2ccc(O)cc2)NC1=O`?
EP2 mod: -39; OX1R antag-1: 15; CHO parental Ca: -23; OX1R antag-2: -13; PGE2 EP2 inh: 1; GPR7 antagonist: 21*

How did O=C(OCn1ncc(Cl)c(Cl)c1=O)c1ccccc1Cl do in these assays?
EP2 mod: 18; OX1R antag-1: 15; CHO parental Ca: 17; OX1R antag-2: -4; PGE2 EP2 inh: 14; GPR7 antagonist: 2

Results for CCc1nn(CCCC(=O)NCc2ccccc2Br)c(=O)c2cc3occc3n12 ?
OX1R antag-1: 17; CHO parental Ca: -22; OX1R antag-2: -29; GPR7 antagonist: -20

Results for NC(=O)NC(=O)C(c1ccccc1)N1CCN(S(=O)(=O)c2ccc(Br)s2)CC1 (stereo unspecified) ?
OX1R antag-1: 1; CHO parental Ca: -18; OX1R antag-2: -15

What do the screens show for `O=C(Nc1nccs1)c1ccc([N+](=O)[O-])cc1`?
EP2 mod: -23; OX1R antag-1: 42*; CHO parental Ca: -8; OX1R antag-2: -11; PGE2 EP2 inh: 10; GPR7 antagonist: 1

How did COc1cccc(NC(=O)CS(=O)(=O)c2cccc3nsnc23)c1 do in these assays?
OX1R antag-1: 53; CHO parental Ca: -6; OX1R antag-2: -21; GPR7 antagonist: 13

How did CCOC(=O)C1=C(C)N=C2c3ccccc3C(=O)C2C1c1ccc(C)cc1 (stereo unspecified) do in these assays?
EP2 mod: -12; OX1R antag-1: 21; CHO parental Ca: -12; OX1R antag-2: -26; PGE2 EP2 inh: 11; GPR7 antagonist: -7

What do the screens show for `Cc1cc(C(=O)Nc2ccccc2C(=O)N2CCCCC2)ccc1[N+](=O)[O-]`?
EP2 mod: 10; OX1R antag-1: 15; CHO parental Ca: -23; OX1R antag-2: -41; PGE2 EP2 inh: 8; GPR7 antagonist: -18

Results for CCOc1ccc2nc3cc(NCc4ccc(OC)cc4)ccc3c(N)c2c1 ?
OX1R antag-1: 44*; CHO parental Ca: 2; OX1R antag-2: 10; GPR7 antagonist: -8

Results for CCOc1cc(CNCCO)cc(Br)c1OCc1ccccc1 ?
EP2 mod: -22; OX1R antag-1: 15; CHO parental Ca: -7; OX1R antag-2: 8; PGE2 EP2 inh: 7; GPR7 antagonist: 15

How did CC(C)(C)OC(=O)NCCCCCNC(=O)c1nc[nH]c1C(=O)NCc1ccc(CNC(=O)OC(C)(C)C)cc1 do in these assays?
OX1R antag-1: 15; CHO parental Ca: 40*; OX1R antag-2: 58*

Results for N#C/C(=C\c1ccccn1)c1nc2ccccc2s1 ?
EP2 mod: -49; OX1R antag-1: 12; CHO parental Ca: 45*; OX1R antag-2: 57*; PGE2 EP2 inh: 8; GPR7 antagonist: 21*

What do the screens show for `CCOc1c(Br)cc(C(N)=O)cc1OCc1ccccc1`?
EP2 mod: 62*; OX1R antag-1: 18; CHO parental Ca: -11; OX1R antag-2: -30; PGE2 EP2 inh: 14; GPR7 antagonist: -16

What do the screens show for `CNC(=O)NC(=O)C(C)OC(=O)c1cc2c(s1)CCCCC2` (stereo unspecified)?
EP2 mod: 20; OX1R antag-1: 10; CHO parental Ca: -17; OX1R antag-2: -14; PGE2 EP2 inh: 7; GPR7 antagonist: -11

How did COc1cccc(NC(=O)Nc2cc(C(=O)O)ccc2C)c1 do in these assays?
EP2 mod: 33; OX1R antag-1: 5; CHO parental Ca: 4; OX1R antag-2: -13; PGE2 EP2 inh: 11; GPR7 antagonist: 0

Bioassay records (PubChem)
